Laboratory results published in the EternaBench riboswitch data.

Tested on: MS2 coat protein
Experiment: apparent Kd, MS2 coat protein; higher = weaker binding; RNA-MaP array; FMN 200 µM where present
Outline: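 Green signal was scaled to red-channel RNA signal and control-cluster median Fmax, and the apparent Kd was taken as the median of filtered per-cluster binding-curve fits. The binding series used SNAP-549-labelled MS2 coat protein from 0.7 or 1.5 nM, doubling to 3 µM, on designs transcribed by stalled E. coli RNA polymerase on Illumina sequencing-chip clusters. Each series ran without and then with constant ligand in 100 mM Tris-HCl pH 7.5, 80 mM KCl, 4 mM MgCl2, BSA, DTT, yeast tRNA and Tween-20.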

[1] = designed as: OFF switch for flavin mononucleotide, no ligand
[2] = ligand present: flavin mononucleotide, designed as: OFF switch for flavin mononucleotide
[3] = designed as: ON switch for flavin mononucleotide, no ligand
[4] = ligand present: flavin mononucleotide, designed as: ON switch for flavin mononucleotide

| Sequence | apparent Kd [1] | apparent Kd [2] | apparent Kd [3] | apparent Kd [4] |
| --- | --- | --- | --- | --- |
| CGUGCUAUGUAGAAGGCAGAUCUGAUUCAGAUCUGAGGAUAUACAUGAGGAUCACCCAUGUUAUGCACCAGCACGAGAGUGCAU | 9.83 nM | 40.2 nM | – | – |
| GUUGUUCGAGGAUAUACAUGAGGAUCACCCAUGUGUGUUGUGGGCGACGUUCGUUUAUGUAGAAGGCGAGCGGC | 63.3 nM | 92.1 nM | – | – |
| AUAUAUGCCCAGAAGGUGCCAGCGAGAGCUGCACAUGAGGAUCACCCAUGUUGUCGGUGACGACGCAAGGAUAUGGGCAUAUAU | – | – | 24.5 nM | 7.26 nM |
| GUCCUUUCUGAGGAUAUUAUCUGGUUCGAUUGAUAAGAAGGCAGUACAUGAGGAUCACCCAUGUGGUUCGUUUG | 115 nM | 268 nM | – | – |
| GCACUUGCGUAGAAGGUACAUUAUAAUUAAUUGUAAGGAUAUACAAACAUGAGGAUCACCCAUGUAAAUGGAAUUUGCAAGUGC | – | – | 6.52 nM | 6.36 nM |
| CGGUCGAUAUCAGGAUAUCGAUUAAUUACAUGAGGAUCACCCAUGUUGACAUGGAAUAUAACAUGCGAGAAGGGAUUACGAUCG | – | – | 27.6 nM | 10.7 nM |
| UGGCUACAUGAGGAUCACCCAUGUCAGGAUAUGCCGUUGGAUUGACAUCGUCGUUCGGGUAGAAGGGACUGCGU | 47.6 nM | 53.1 nM | – | – |
| UAUAUGUCAGGAUAUCGAUUGGAAUGGAAUUUAGUUCUGGUUGAGAAGGGACAUGAGGAUCACCCAUGUUUUUC | 35.5 nM | 213 nM | – | – |
| AUAUAUAUAGGAUAUACAUGAGGAUCACCCAUGUGCUUCAGCUAGGAGACUAGCAUUGGUAGAAGGAUAUAUAU | 16.1 nM | 26.1 nM | – | – |
| GUCGGAAACGACAAUGAUAGGACUGAGGAUAUACAUAAAUAAAUCCUUACAUGAGGAUCACCCAUGUAGAAGGCAGUCCUAUCU | 47.2 nM | 590 nM | – | – |
| CCUUCUCGUGUCAGGAUAUCCACUCAUCGAAAUUAGGAGAAGGGACAUGAGGAUCACCCAUGUAUACAUGCCAG | 73 nM | 102 nM | – | – |
| GCGACGAUCGAGAAGGCCACUACAUGAGGAUCACCCAUGUCGUGGUGUAUUGGAGGAUAUCGAUCAGCGUCUUAUGAGGACAUG | 5.13 nM | 7.68 nM | – | – |
| UGCCUUUGAGGAUAUACAUUGAAUUUGAUUCAUGUAAAACUACAUGAGGAUCACCCAUGUAGAAGGCAAGGGCU | 18.7 nM | 27.7 nM | – | – |
| CGAGAUCUUGAGAAGGCAUAAUAUAUAAUACCACAUGUUUACAUGAGGAUCACCCAUGUUUCCAAUGAGGAUAUCAGGAUUUCG | 19.6 nM | 14.8 nM | – | – |
| UAGGUUUGUAGUUACAUCCCUACACAGGAUAUAGGUAGUUACAUGAGGAUCACCCAUGUUCGAACUUAGAAGGGUGGAUCGUUG | – | – | 48 nM | 10.3 nM |
| UAAUAAUAGCAAGGAUAUGAUUAUUAUAAUAUAUCAGAAGGUGCACAUGAGGAUCACCCAUGUUUUAUAAUUUGUAAUUUAAAU | 54.4 nM | 37.9 nM | – | – |
| GGUUAAUAUCGAGGAUAUGUCUAGACACAUGAGGAUCACCCAUGUAUGUGUAUAGAAGGCGAUAUUAACAGCAUGUUACAUGCA | – | – | 43.3 nM | 16.4 nM |
| GCGAUUUUGUAAGGAUAUACUCGAGUUUUAAGAGUAGAAGGUACUUACAUGAGGAUCACCCAUGUCUAACGAAAUACUAGUCGC | – | – | 10.5 nM | 8.44 nM |
| GUACUACAUGAGGAUCACCCAUGUCAGGAUAUGUGAAUUUCAUCAAAAGAUGAAAUUUGCAGAAGGGACAGUAC | 25.3 nM | 33.9 nM | – | – |
| GGUCCAUCAUGAGGAUAUGGCACCUUAUUGGUGCCAGAAGGCAUGUCUUUAGACAUGAGGAUCACCCAUGUAAAUAAUUGGACC | – | – | 1030 nM | 92.5 nM |
| AGGGAGUUAGGAUAUGCUGCUCGUCACUUGCGUGAUGAGUAGCAGAAGGAACAUGAGGAUCACCCAUGUAAAGA | 34.9 nM | 28.8 nM | – | – |
| UUAGUCAUGUUAGGAUAUCCGAUGCGAAGCGUUGGAGAAGGAACAUGAGGAUCACCCAUGUUCUGCGUCUGAGUACAGAUGCUA | 29.6 nM | 123 nM | – | – |
| AUACCUUAUGAGAAGGCGAUCAUGAAACAUGAUCGAGGAUAUCAUGUAAACAUGAGGAUCACCCAUGUAUGGGUAUUAUGGUAC | – | – | 28.4 nM | 9.72 nM |
| GGCUGCAAUUAUGAGGAUAUGUUCGGAUGAACAUGAGGAUCACCCAUGUGGCGAUAGCUAUCUGUGCAGAAGGUGUAGUGGUAGC | – | – | 213 nM | 61.8 nM |
| AUGCUAUACGAAGGAUAUGGUUACAUGAGGAUCACCCAUGUAAUUUUUGUGAUCUUGUUUAAGUUCCAGAAGGUCGUAUAGCUA | 42.2 nM | 156 nM | – | – |
| AAGUCUGGACGAGGAUAUCAGUUGUAUCUGGCAUCAACAUGAGGAUCACCCAUGUUGCAAUAGGGUGAGAAGGCGUUUGGGCAA | – | – | 278 nM | 29.7 nM |
| AUCAGAUCGUCAGGAUAUACGUCACUGCGUCAGCAGUGUGGUAAGAUCACAUGAGGAUCACCCAUGUAGAAGGGACGAGCUGAU | 13.9 nM | 296 nM | – | – |
| ACAUGGAAUACAGGAUAUGUAAGUUUUAAGUAGAUUGGUUAUUACUUUACUACAGAAGGGUAAUACAUGAGGAUCACCCAUGUA | – | – | 16.9 nM | 12.2 nM |

| Sequence | apparent Kd [1] | apparent Kd [2] | apparent Kd [3] | apparent Kd [4] |
| --- | --- | --- | --- | --- |
| AUCUAAGAAUUAAUUGUGACAGUGAGAAGGCUAUAGUUUGUGACCGACAUGAGGAUCACCCAUGUAGAGGAUAUCACUAGCUAC | 39.9 nM | 253 nM | – | – |
| CGGUACUGAGGAUAUACAUGAGGAUCACCCAUGUGUUCUAGCUAGCGUACUGGCUAUUGUAGAAGGCGGUGCUG | 17.5 nM | 99.8 nM | – | – |
| AUGCGUCGAGAGGAUAUUUGCGAGGUGACCAGCAAAGAAGGUUCGACAUGAGGAUCACCCAUGUCCAGCAUUUG | 34.2 nM | 72.8 nM | – | – |
| UUACAUACAAAUGUACAUGAGGAUCACCCAUGUUUGUUGGGAAGAAGGGUAACAGUACUACACAUACAGGAUAUUUCACAAAUA | – | – | 54 nM | 34 nM |
| GGGUGAUCUUUAGGAUAUCCCGCGCCAAAGUGCGUUUAUACUACAUGAGGAUCACCCAUGUAACGGGAGAAGGGAGGAAGCCCG | – | – | 81.7 nM | 29 nM |
| AAUUAAUUAAUACAUGAGGAUCACCCAUGUAAUUAUUAGAUCUAGGAUAUCAGCUCGUUUAGAGCUGAGAAGGAGAUCACAUGU | – | – | 19.2 nM | 14.6 nM |
| CAGUACUGAGGAUAUACAUGAGGAUCACCCAUGUGUUCCAGCUAGGAAACUAGCAAAAGUAGAAGGCAGUACUG | 27.5 nM | 589 nM | – | – |
| CCUCGACAUGAGGAUCACCCAUGUCAGGAUAUUGUGUCUCGGGUUUUUUACCGAUAGGCAAGAAGGGAUGUGUG | 23.4 nM | 31 nM | – | – |
| AAAAUAAGGCGAGGAUAUCGACAGCAUGUGUGACGAGAAGGCGCGAUAGGUGGGUUCCUUGACAUGAGGAUCACCCAUGUAGAA | 65.7 nM | 114 nM | – | – |
| AGCUGUGGCCGAGGAUAUCUAUCUUCAAUAACCGAAAUAUAAUCGGACAUGAGGAUCACCCAUGUAGAGAAGGCGGUCUCAGCA | 33.6 nM | 84.5 nM | – | – |
| CAUGUUUGGCUGGUCGAGAAACACAUGAGGAUCACCCAUGUCAGAAGGCGACGUCAGCAAACCGUCGAGGAUAUGACAUCAAAA | 5.65 nM | 30.2 nM | – | – |
| GCAUAUCAGGGAGGAUAUGACAUGAGGAUCACCCAUGUAAUUAUGGCUCUGUCAGAAGGCCCAUCGUCAGUAUAGUGACGAGAC | 375 nM | 137 nM | – | – |
| AGUGUCAUCGAGAAGGCCUCGACAUGAGGAUCACCCAUGUUGUAAUAUGGGAGGAUAUCGAUGAUACAGCUACGUUUCGUAGCA | – | – | 40.3 nM | 13.4 nM |
| UUAUUUAUACAAGGAUAUCAGUUAGUUACAAUUCCUACAUGAGGAUCACCCAUGUUUUUUUUUUUUGAGAAGGUGUAUUGUCUG | – | – | 45.2 nM | 52.9 nM |
| UUAGAAUUGCAAGGAUAUCUAAUUUAGAUAGUAAGAGAAGGUGCUUGAUAGUUACAUGAGGAUCACCCAUGUUUUUGGGUUUAU | – | – | 545 nM | 412 nM |
| UGCAUGUAAGGAUAUGCAUCCGCCGACGUCCCGGCGCCACAGCAGAAGGUACAUGAGGAUCACCCAUGUGUCCC | 21.3 nM | 49.2 nM | – | – |
| AGAUGGCGAGGAUAUACAUGAGGAUCACCCAUGUGAGAUAAAUAAGUGAGGAAGAAAAGUAGAAGGCGCUGUCA | 81.3 nM | 387 nM | – | – |
| UAUUAGUGAGGAUAUGAGUCGUAGAACAAUAGUACUACGUCUCAGAAGGUACAUGAGGAUCACCCAUGUUUCUC | 20 nM | 23.8 nM | – | – |
| UUUAUGUCAGGAUAUGAUUAGAUCUACUUCGGUAGAUCUAAUCAGAAGGGACAUGAGGAUCACCCAUGUUUUUU | 43.8 nM | 223 nM | – | – |
| CGAUGUUAUGCAGGAUAUCUCCCUUGAAUGCGGAGAGAAGGGCAUAGGGAGACAUACGCCUUAUUACAUGAGGAUCACCCAUGU | 8.42 nM | 7.86 nM | – | – |
| GGCGUGUUAGGAUAUCGCGGCGGCGGCGUUUGUUGUUGUUGUGAGAAGGAACAUGAGGAUCACCCAUGUGUGCC | 62.7 nM | 295 nM | – | – |
| AGCAUGUGAGGAUAUGCAGUUGACCGGUACGCCCAGUCAGGGCAGAAGGCACAUGAGGAUCACCCAUGUGAUAG | 44.7 nM | 122 nM | – | – |
| GCUGCAUAGGCAGGAUAUGCAACAAUGAGAAUAAAAUAUAACUCAUUGACAUGAGGAUCACCCAUGUAGAAGGGCCUGUGCAGU | 19 nM | 18.2 nM | – | – |
| CAGGUAGACUGAGGAUAUACAAUAAACAGCUAGUCUAUCUAGCUGUCUACAUGAGGAUCACCCAUGUAGAAGGCAGUCUGCCUG | 17 nM | 17.4 nM | – | – |
| AAAAAACAUGAGGAUCACCCAUGUAAAAAAAUCGCAGGAUAUACGGUCGCGAAAGCGACCGUAGAAGGGCGAUCCU | – | – | 251 nM | 94.8 nM |
| GUCGUGUUAGGAUAUGGCGGCGGCGGCGUUUGUUGUUGUUGUUAGAAGGAACAUGAGGAUCACCCAUGUAUGAC | 43.4 nM | 119 nM | – | – |
| CUUUAGUGAGGAUAUCAGUAGUAAUACAAUAGUAUUACUAUUGAGAAGGCACAUGAGGAUCACCCAUGUUCCUC | 24.6 nM | 141 nM | – | – |
